Screening data as filed in PubChem.
Sampled rows, rich in hits. Any-hit rate of the full collection: about 1.9%.
NPY2 pot ag – NPY-Y2 potentiators or agonists, primary screen, cell-based | Neuropeptide Y receptor type 2 (Homo sapiens), P49146 | cells expressing NPY-Y2, potentiator/agonist read-out | activation, % at 3.6 µM | actives 0.45% (n = 220,000) | AID 1359, 2008; in the data active = activation above about 27%;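 note: cells stimulated with NPY near EC25 plus isoproterenol at EC100; 0% = vehicle plus submaximal agonist and 100% = vehicle plus saturating agonist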
NPY Y2 blocker – NPY-Y2 receptor antagonists, primary screen, cell-based; actives 0.99% (n = 140,000); NPY-Y2 expressing cells, antagonist mode; inhibition, % at 2.7 µM; in the data active = inhibition above about 17%;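 note: 0% = vehicle with agonist challenge and 100% = reference antagonist with challenge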
NPY Y1 blocker – NPY-Y1 receptor antagonists, primary screen, cell-based | HEK293-CNG Y1 cells, membrane potential fluorescence; NPY at EC95, then isoproterenol | actives 1% (n = 200,000) | inhibition, % at 3.6 µM;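 active = inhibition above the campaign mean inhibition of all tested compounds plus 3 SD, cut at about 20% in these data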;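 note: 0% = DMSO wells given NPY plus isoproterenol and 100% = isoproterenol alone without NPY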
Target sequence (P25929 whole entry, looked up): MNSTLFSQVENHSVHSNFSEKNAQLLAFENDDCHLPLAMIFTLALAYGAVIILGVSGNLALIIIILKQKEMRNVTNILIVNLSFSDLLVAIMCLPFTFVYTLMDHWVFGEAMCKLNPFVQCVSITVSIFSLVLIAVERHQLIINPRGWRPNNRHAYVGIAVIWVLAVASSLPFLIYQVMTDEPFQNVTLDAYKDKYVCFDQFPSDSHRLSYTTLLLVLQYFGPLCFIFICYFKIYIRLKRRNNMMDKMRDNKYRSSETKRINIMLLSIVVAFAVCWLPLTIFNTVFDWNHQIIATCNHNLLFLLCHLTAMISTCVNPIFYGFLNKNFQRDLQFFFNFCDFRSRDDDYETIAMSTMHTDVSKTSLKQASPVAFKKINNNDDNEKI
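Material: HEK293 Y1/CNG channel cell line; also added: NPY (25 nM), isoproterenol (1 µM), Ro 20-1724 (25 µM); doses: one concentration, 3.6 µM, in 0.4% DMSO; schedule: compound incubation 1 h at room temperature, readout 45 min post-stimulation; technique: membrane potential fluorescence; measure: fluorescence ratio normalized to % inhibition between controls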
NPY-Y1 PAM-ag – NPY-Y1 receptor potentiators or agonists, primary screen, cell-based; AID 1304, 2008; actives 0.37% (n = 220,000); Neuropeptide Y receptor type 1 (Homo sapiens), P25929; NPY-Y1 expressing cells, potentiator/agonist activation; activation, % at 3.6 µM; in the data active = activation above about 33%, passing the limit was not always enough;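 note: cells stimulated with NPY at EC10 then isoproterenol at EC100; 0% = low agonist plus stimulus and 100% = saturating agonist plus stimulus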
NPY-Y2 confirm – NPY-Y2 potentiators or agonists, confirmation, cell-based; shares compounds with NPY2 pot ag; cell-based NPY-Y2 potentiator/agonist assay; activation, % at 3.6 µM; actives 20% (n = 450); in the data active = activation above about 33%
NPY-Y1 counter – NPY-Y1 potentiators or agonists, counter-screen for NPY-Y2 potentiator project, cell-based, fluorescence; shares compounds with NPY2 pot ag; Y1 HEK293-CNG cells, membrane potential fluorescence; activation, % at 3.6 µM; actives 20% (n = 450); in the data active = activation above about 45%;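 note: cells stimulated with submaximal NPY then isoproterenol with phosphodiesterase inhibitor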
NPY-Y1 agonist 2 – NPY-Y1 direct agonists, selectivity assay for NPY-Y2 potentiator project, cell-based, fluorescence | shares compounds with NPY2 pot ag | HEK293 Y1-CNGC, membrane potential fluorescence, agonism | activation, % at 3.6 µM | actives 37% (n = 450) | AID 1702, 2009;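 active = activation above the mean of DMSO-only control wells plus 3 SD, cut at about 18% in these data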;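 note: cells stimulated with 1 µM isoproterenol plus the PDE inhibitor Ro 20-1724; 0% = isoproterenol with DMSO and no NPY and 100% = 40 nM NPY; Y1 agonists lower the membrane potential dye signal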
CNGC inhibitor – CNGC cAMP sensor activity inhibitors, counter-screen for NPY-Y2 potentiator project, cell-based, HEK293-CNG parental, membrane potential fluorescence; inhibition, % at 3.6 µM; AID 1703, 2009; shares compounds with NPY2 pot ag; isoproterenol cAMP; actives 32% (n = 450);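 active = inhibition above the control-well mean plus 3 SD of those wells, cut at about 22% in these data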;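 note: 0% = DMSO with isoproterenol and 100% = DMSO without isoproterenol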
Y2 agonist ctr – NPY-Y2 direct agonists, counter-screen for NPY-Y2 potentiator project, cell-based, fluorescence. HEK293 Y2/CNGC cells, membrane potential fluorescence, agonist mode. shares compounds with NPY2 pot ag. actives 56% (n = 450). activation, % at 3.6 µM;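 active = activation above the mean of solvent-only control wells plus 3 SD, cut at about 10% in these data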;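 note: cells stimulated by isoproterenol with no NPY added so direct agonism is tested; 0% = DMSO with isoproterenol alone and 100% = NPY at EC100 plus isoproterenol; agonism lowers probe fluorescence through less cAMP and CNG channel opening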
The depositor's hits bear a star; / = not tested or not shown.

SMILES	NPY2 pot ag	NPY Y2 blocker	NPY Y1 blocker	NPY-Y1 PAM-ag	NPY-Y2 confirm	NPY-Y1 counter	NPY-Y1 agonist 2	CNGC inhibitor	Y2 agonist ctr
CCOC(=O)Cn1c(=O)oc2cc(S(=O)(=O)Nc3ccc(F)cc3)ccc21	36*	-1	-11	31	16	20	22*	33*	12*
Oc1ccc(O)c(Cc2nc3ccccc3s2)c1	29*	/	-2	27	6	12	8	11	5
CC(Oc1cc(Cl)ccc1Cl)C(=O)N/N=C\c1ccnn1C (stereo not given)	27*	2	-3	-1	-3	-5	-2	-4	6
COc1cc(NC(=O)c2cc3ccccc3cc2O)c(OC)cc1Cl	58*	/	/	31	21	-8	-13	4	12*
C/C(=N\NC(=S)NCCc1ccccc1)c1ccc(Cl)cc1	-27	16	5	-39	/	/	/	/	/
CCN(CC)S(=O)(=O)c1ccc2[nH]cc(C(=O)NCCCN3CCCCC3)c(=O)c2c1	-2	2	-4	-7	/	/	/	/	/
O=S(=O)(Cc1cc(Oc2ccccc2)nc(-c2ccccc2)n1)c1ccccc1	-14	21*	22*	-11	/	/	/	/	/
C#CC(=O)N(c1ccc(OC)cc1OC)C(C(=O)NC1CCCC1)c1cccs1 (stereo not given)	35*	/	-7	15	11	40	16	48*	21*
COC(=O)c1ccccc1NC(=O)CSc1nnc(-c2cccnc2)n1N	4	/	-2	0	/	/	/	/	/
CCCOc1ccc2oc(=O)c3c(c2c1)CCCN3C(=O)CN1CCN(C(=O)c2ccco2)CC1	0	0	-2	-5	/	/	/	/	/
Cc1cc(C)n(-c2nc(SCC(=O)O)c3c4c(sc3n2)COC(C)(C)C4)n1	-2	/	/	-7	/	/	/	/	/
CCCCNC(=O)Nc1nnc(C(C)(C)C)s1	9	/	/	2	/	/	/	/	/
CCN1C(=O)/C(=C2/C=Cc3ccccc3N2CC)SC1=S	33*	/	-6	35	39*	48*	43*	36*	48*
O=C(c1ccc(F)cc1F)N1CCN(c2n[nH]c(=O)[nH]c2=O)CC1	12	/	5	22	/	/	/	/	/
CC1=CC(=O)C(C(C)C)=C/C1=N/OS(=O)(=O)c1ccccc1	63*	/	/	35	26	9	2	11	22*
CC(C)c1ccc(N2CCN(C(=O)c3ccccc3NC(=O)/C=C\C(=O)O)CC2)cc1	-16	-3	-5	-2	/	/	/	/	/
CCC(C)(C)NC(=O)CN(C(=O)c1csnn1)c1ccccc1-c1ccccc1	-10	/	1	-10	/	/	/	/	/
COc1ccccc1-n1c(SCC(N)=O)nnc1-c1ccccc1	12	4	-4	13	/	/	/	/	/
COc1ccc([N+](=O)[O-])cc1N(CC(O)CN(C)C)S(=O)(=O)c1ccc(C)cc1 (stereo not given)	3	/	3	18	/	/	/	/	/
Cc1cc(/C(N)=N/OC(=O)Nc2ccc(Cl)cc2)no1	1	/	/	11	/	/	/	/	/
CC(C)C(=O)NCc1cc(-c2ccccc2)no1	-2	/	6	12	/	/	/	/	/
C=CCOC(=O)/C=C/C(=O)NC(N)=O	-9	/	/	-13	/	/	/	/	/
O=C(Nc1ccc(Br)cc1)c1ccc(F)c(S(=O)(=O)NCc2cccs2)c1	36*	0	-3	-11	0	-27	-24	-10	-2
COC(=O)C(Cc1csc2ccc(Cl)cc12)NC(=O)c1ccc(Cl)cc1 (stereo not given)	-6	/	/	-17	/	/	/	/	/
c1ccc2c(N3CCOCC3)nc(-c3ccncc3)nc2c1	14	2	-1	7	/	/	/	/	/
SMILES	NPY2 pot ag	NPY Y2 blocker	NPY Y1 blocker	NPY-Y1 PAM-ag	NPY-Y2 confirm	NPY-Y1 counter	NPY-Y1 agonist 2	CNGC inhibitor	Y2 agonist ctr
Fc1ccc(NC(=S)N2CCCN(c3ccc(C(F)(F)F)cn3)CC2)c(F)c1	43*	/	/	24	2	-35	-24	-11	8
COCCn1c(-c2ccc(OC)cc2)cnc1SCC(=O)Nc1cccc2ccccc12	0	9	11	-13	/	/	/	/	/
CC(SC(=S)N1CCCC1)C(=O)O (stereo not given)	37*	/	0	20	-3	-7	0	2	13*
Cc1ccc(/C=N/n2c(C)nc3ccccc3c2=O)s1	-5	/	4	-11	/	/	/	/	/
Cc1[nH]nc2c1C1(C(=O)N(Cc3ccc(Cl)cc3)c3ccccc31)C(C#N)=C(N)O2 (stereo not given)	7	2	-4	7	/	/	/	/	/
CCOc1cc(C(=S)N2CCOCC2)ccc1OS(=O)(=O)c1ccc(NC(C)=O)cc1	33*	10	6	8	5	-16	-10	-2	-6
CN(C)CCCN(C(=O)c1ccc(Br)s1)c1nc2cc3c(cc2s1)OCO3	43*	/	8	31	67*	79*	55*	66*	63*
CCCc1cc(-c2[nH]ncc2-c2ccc(C(=O)OCC)o2)c(O)cc1O	41*	-2	-1	26	20	19	10	13	22*
CCOC(=O)c1c(C)sc2c1N(C(=O)CCl)c1cc(Cl)ccc1S2	38*	2	2	48	25	42	34*	4	9
CCNc1nc(SCCOc2ccc(Cl)cc2Cl)nc(N(C)C)n1	5	/	2	-2	/	/	/	/	/
Cc1ccc(S(=O)(=O)Nc2ccc3c4c(cccc24)CC3)c(C)c1	-4	6	3	-8	/	/	/	/	/
CC1(C(=O)NCc2ccc(Cl)c(Cl)c2)Oc2ccccc2NC1=O (stereo not given)	-10	/	3	-8	/	/	/	/	/
O=C(Nc1ccccc1C(=O)N1CCCC1)c1ccc(Cl)c([N+](=O)[O-])c1	28*	/	-12	35	3	7	5	-3	10*
Fc1ccc2c(c1)/C(=N/Nc1ccccn1)CCS2	30*	/	1	-4	10	16	27*	17	22*
CC(=O)c1ccc(N2CCN(C(=S)Nc3ccc(Oc4ccccc4)cc3)CC2)cc1	39*	/	-1	12	1	-20	-9	-4	11*
COc1cc(/C=N/NC(=O)CSc2ccccn2)ccc1OC(C)C	-18	/	/	-5	/	/	/	/	/
O=C(NC1CCCCC1)C(c1ccc(F)cc1)N(Cc1ccco1)C(=O)CN1C(=O)c2ccccc2S1(=O)=O (stereo not given)	-10	2	9	-9	/	/	/	/	/
